This note sets out measurements from ChEMBL document CHEMBL1135830, “NMR-based modification of matrix metalloproteinase inhibitors with improved bioavailability” (J Med Chem, 2002).

Structures are written as SMILES. Bounds are passed on as bounds.

Data set [1] concerns the target T1, Stromelysin-1 (Homo sapiens, UniProt P08254). Briefly: Inhibition of Stromelysin (MMP-3). The arrangement: species or system Rattus norvegicus.
For data set [2], the target named is T1, Stromelysin-1. The data set can be described thus: Binding to stromelysin (MMP-3) in place of acetohydroxamic acid. The arrangement: species or system Rattus norvegicus. The gist of the method: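 Binding detected by sensitivity-enhanced 15N HSQC on uniformly 15N-labeled stromelysin catalytic domain (residues 81-256), 0.3 mM protein in H2O/D2O 9:1 Tris buffer 50 mM pH 7.0, 20 mM CaCl2, 0.05% sodium azide. Ligands added from perdeuterated DMSO, screened at 25.0 mM each; spectra with versus without compound compared for shifts at 500 MHz.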

The test system of another data set is Rattus norvegicus. Briefly: Bioavailability after peroral administration at 30 mg/kg against Stromelysin in rat. It counts as ADME, organism-based. The gist of the method:
(§1)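 Rats (4 per compound, across two studies) dosed orally at 30 mg/kg in hydroxypropyl methyl cellulose. Tail-vein blood drawn at intervals over 7 h, deproteinated with 2 volumes methanol containing 0.1% acetic acid. Drug level in the extract quantified by bioassay against recombinant stromelysin.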

Data set [3] can be described thus: Half-life period was determined. It counts as ADME. The gist of the method:
as §1

Data set [4] can be described thus: Cmax was determined. It counts as ADME, organism-based. To be noted: in vivo. The gist of the method: as §1
Data set [5] deals with T1, Stromelysin-1. Briefly: Binding to stromelysin (MMP-3) in the presence of 1-Napthohydroxamate. The arrangement: species or system Rattus norvegicus. The gist of the method: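 Catalytic domain of stromelysin (residues 81-256), uniformly ¹⁵N-labeled, at 0.3 mM in H₂O/D₂O (9/1) with 50 mM Tris pH 7.0, 20 mM CaCl₂ and 0.05% sodium azide. Compounds were added from perdeuterated DMSO solutions. Binding was detected as changes in sensitivity-enhanced ¹⁵N HSQC spectra (500 MHz), recorded with and without compound.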

The target in data set [6] is T1, Stromelysin-1. The data set can be described thus: Binding to stromelysin (MMP-3) in the presence of acetohydroxamic acid. The arrangement: species or system Rattus norvegicus. The gist of the method:
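Uniformly 15N-labeled stromelysin catalytic domain (residues 81-256) at 0.3 mM in 50 mM Tris, pH 7.0, H2O/D2O 9/1, with 20 mM CaCl2 and 0.05% sodium azide. Sensitivity-enhanced 15N HSQC spectra were recorded at 500 MHz with and without compound added in perdeuterated DMSO. Binding was read from changes in the HSQC spectrum.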

T1 sequence (P08254 whole entry, the tested form may be a part): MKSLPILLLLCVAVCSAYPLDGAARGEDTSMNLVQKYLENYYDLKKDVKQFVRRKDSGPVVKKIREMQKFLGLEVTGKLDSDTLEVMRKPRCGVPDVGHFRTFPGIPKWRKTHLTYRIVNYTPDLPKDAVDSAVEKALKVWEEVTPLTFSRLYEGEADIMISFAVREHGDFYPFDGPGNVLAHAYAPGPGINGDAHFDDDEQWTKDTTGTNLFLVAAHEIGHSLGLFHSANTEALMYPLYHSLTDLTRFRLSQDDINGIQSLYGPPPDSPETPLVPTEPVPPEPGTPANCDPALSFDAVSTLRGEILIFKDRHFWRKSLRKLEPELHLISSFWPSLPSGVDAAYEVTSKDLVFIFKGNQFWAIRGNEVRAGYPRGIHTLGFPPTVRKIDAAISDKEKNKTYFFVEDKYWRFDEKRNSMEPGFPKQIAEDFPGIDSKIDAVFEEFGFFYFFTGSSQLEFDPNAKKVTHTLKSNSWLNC

As a reminder, the IC50 is the midpoint of a concentration-inhibition curve. For `N#Cc1ccc(-c2ccc(OCCCOc3ccc4ccccc4c3C(=O)NO)cc2)cc1`, inhibition against Stromelysin-1 [1] was half-maximal at 10 µM (IC50).

The Kd is the concentration at which binding is half-saturated. `O=C(O)c1ccccc1O` [SALICYLIC ACID] had a Kd at Stromelysin-1 [2] above 25 mM. As usually defined, the half-life is the time needed for the level to fall by half in the phase considered. A word on the Cmax: it is the highest concentration seen after dosing. Molecule `N#Cc1ccc(-c2ccc(OCCOc3ccc4ccccc4c3C(=O)NO)cc2)cc1` registered an IC50 in the data set with Rattus norvegicus of 340 nM. For the same molecule, in data set [3], the half-life was 120 min. Further, in data set [4], the Cmax is 28 µM.

`CCOC(=O)CC(=O)C(F)(F)F` yielded a dissociation constant Kd on Stromelysin-1 [2] above 25 mM. Molecule `O=C(NO)c1ccccc1` [BENZOHYDROXAMATE] gave a Kd at Stromelysin-1 [2] of 7 mM.

Regarding `N#Cc1ccc(-c2ccc(O)cc2)cc1`, the Kd on Stromelysin-1 [5] and on Stromelysin-1 [6] was below 50 µM in each case. At Stromelysin-1 [1], `COc1ccc(-c2ccc(S(=O)(=O)NCCc3ccc4ccccc4c3C(=O)NO)cc2)cc1` registered an IC50 of 10 µM.

As to `c1ccc(-c2ccncc2)cc1`, the Kd at Stromelysin-1 [5] was found to be 900 µM. At Stromelysin-1 [2], `O=C(O)CCS` [MERCAPTOPROPIONIC ACID] showed a Kd of 3 mM. At Stromelysin-1 [2], `O=C(CC(=O)C(F)(F)F)c1ccccc1` gave a Kd above 25 mM. As for `CCOC(=O)NO` [ETHYL HYDROXYCARBAMATE], the Kd at Stromelysin-1 [2] is above 25 mM. Turning to `Oc1ccc(-c2ccc(O)cc2)cc1`, the Kd on Stromelysin-1 [5] worked out at 150 µM. On Stromelysin-1 [2], `NC(=O)NO` [HYDROXYUREA] came in with an equilibrium dissociation constant (Kd) above 25 mM.

Regarding `O=C(NO)c1cccc2ccccc12`, the midpoint of inhibition on Stromelysin-1 [1], the IC50, lay at 50 µM. The molecule further displayed a Kd at Stromelysin-1 [2] of 0.05 mM. In turn, `N#Cc1ccc(-c2ccc(OCCC(=O)NO)cc2)cc1` displayed an IC50 in the data set with Rattus norvegicus of 57 nM. As for `NC(=O)c1ccccc1O` [SALICYLAMIDE], the dissociation constant (Kd) at Stromelysin-1 [2] is above 25 mM.

As to `SCc1cccs1`, on Stromelysin-1 [2], the equilibrium dissociation constant (Kd) is 0.15 mM. In turn, `N#Cc1ccc(-c2ccc(OCc3ccc4ccccc4c3C(=O)NO)cc2)cc1` showed an IC50 against Stromelysin-1 [1] above 10 µM. In turn, `CC(=O)c1ccccn1` registered a Kd on Stromelysin-1 [2] above 25 mM. The molecule `N#CCc1cccc(-c2ccc(S(=O)(=O)CCOc3ccc4ccccc4c3C(=O)NO)cc2)c1` registered an IC50 against Stromelysin-1 [1] of 0.062 µM.
